Results as given in ChEMBL document CHEMBL1137580, “Synthesis, potency, and in vivo profiles of quinoline containing histamine H3 receptor inverse agonists” (J Med Chem, 2007).
Values after ≈ are worked out from the molar mass of the structure shown. Active and inactive are the calls of the source. The calls are words filed in the database; no cut-off is given here.

Legend:
[1] = Half life in rat at 1 mg/kg, iv; assay type: ADME, organism-based; parameters: dose 1 mg/kg, route intravenous; settings: in vivo
Rattus norvegicus [2] = assay: Volume of distribution in rat at 1 mg/kg, iv; assay type: ADME, organism-based; parameters: dose 1 mg/kg, route intravenous; settings: in vivo
[3] = Clearance in rat at 1 mg/kg, iv; assay type: ADME, organism-based; parameters: dose 1 mg/kg, route intravenous; settings: in vivo
[4] = Oral bioavailability in rat at 1 mg/kg; assay type: ADME, organism-based; settings: in vivo
Method in brief: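 Oral dosing in rats at 1 mg/kg, n = 3 animals; F (%) given as mean, SEM <20% of mean unless stated.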

Brain [5] = assay: Drug level in mouse brain at 1 mg/kg, ip; assay type: ADME, organism-based; parameters: dose 1 mg/kg, route intraperitoneal; settings: in vivo
Method in brief: (§1)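 Mice dosed i.p. at 1 mg/kg; brain and blood sampled 1 h after dosing, concentrations by HPLC-MS; n ≥ 3, SEM <11% of mean unless stated.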

[6] = Ratio of drug level in brain to blood in mouse at 1 mg/kg, ip; assay type: ADME, organism-based; parameters: dose 1 mg/kg, route intraperitoneal; method in brief: as §1
Rattus norvegicus [7] = assay: Memory enhancing effect in ip dosed adult rat by social recognition memory method; assay type: functional, organism-based
Method in brief: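 Adult rat explores a juvenile 5 min, separated 2 h, re-exposed 5 min; compound or saline i.p. right after first exposure; investigation ratio (second/first time); ciproxifan 1 mg/kg standard; n ≥ 12, Dunnett's post hoc, P < 0.05; efficacious doses in mg/kg.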

[8] = Protein binding in monkey plasma; assay type: ADME, cell-free, Macaca mulatta; settings: rhesus monkey, read-out: PPB (converted)
[9] = Protein binding in rat plasma; assay type: ADME, cell-free; settings: read-out: PPB (converted)
[10] = Ratio of drug level in brain to blood in rat at 1 mg/kg, iv; assay type: ADME, organism-based; parameters: dose 1 mg/kg, route intravenous
Method in brief: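 Rats given 1 mg/kg i.v.; brain and plasma concentrations measured 1 h after dosing by HPLC-MS, and the brain-to-plasma ratio was taken from these; n ≥ 3 animals.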

Brain [11] = assay: Drug level in rat brain at 1 mg/kg, iv; assay type: ADME, organism-based; parameters: dose 1 mg/kg, route intravenous; settings: in vivo
Method in brief: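 Rats dosed i.v. at 1 mg/kg; brain concentration measured 1 h post-dose by HPLC-MS; n ≥ 3, SEM <11% of mean unless stated.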

[12] = Protein binding in dog plasma; assay type: ADME, cell-free, Canis lupus familiaris; settings: read-out: PPB (converted)
Rattus norvegicus [13] = assay: Memory enhancing effect in ip dosed adult rat by five trial inhibitory avoidance method; assay type: functional, organism-based
Rattus norvegicus [14] = assay: Memory enhancing effect in ip dosed rat by five trial inhibitory avoidance method at 3 mg/kg; assay type: functional, organism-based; parameters: dose 3 mg/kg
Plasma [15] = assay: Drug level in rat plasma at 0.1 mg/kg; assay type: ADME, organism-based; parameters: dose 0.1 mg/kg; settings: in vivo
Homo sapiens = species on record: Homo sapiens; assay: Inhibition of human sigma receptor at 10 uM
Cytochrome P450 1A2 = molecular target: T1, Cytochrome P450 1A2 (Homo sapiens, UniProt P05177); assay: Inhibition of CYP1A2 at 10 to 20 uM; assay type: ADME
T1 sequence (P05177 whole entry): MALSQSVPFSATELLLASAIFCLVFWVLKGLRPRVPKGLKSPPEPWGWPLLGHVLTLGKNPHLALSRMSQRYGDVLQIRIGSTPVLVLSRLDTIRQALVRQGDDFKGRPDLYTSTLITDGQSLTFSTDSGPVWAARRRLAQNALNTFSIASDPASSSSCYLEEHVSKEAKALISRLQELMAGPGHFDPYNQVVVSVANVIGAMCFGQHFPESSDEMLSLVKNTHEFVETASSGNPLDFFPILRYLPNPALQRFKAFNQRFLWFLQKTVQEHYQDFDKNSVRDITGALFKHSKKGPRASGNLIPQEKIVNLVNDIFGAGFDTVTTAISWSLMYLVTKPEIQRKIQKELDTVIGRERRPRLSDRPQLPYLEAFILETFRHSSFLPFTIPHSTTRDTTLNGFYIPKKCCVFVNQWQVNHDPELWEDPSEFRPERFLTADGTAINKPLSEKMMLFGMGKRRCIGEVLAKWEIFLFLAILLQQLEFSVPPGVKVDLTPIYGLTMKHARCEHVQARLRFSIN

Cytochrome P450 2A6 = molecular target: T2, Cytochrome P450 2A6 (Homo sapiens, UniProt P11509); assay: Inhibition of CYP2A6 at 10 to 20 uM; assay type: ADME
T2 sequence (P11509 whole entry): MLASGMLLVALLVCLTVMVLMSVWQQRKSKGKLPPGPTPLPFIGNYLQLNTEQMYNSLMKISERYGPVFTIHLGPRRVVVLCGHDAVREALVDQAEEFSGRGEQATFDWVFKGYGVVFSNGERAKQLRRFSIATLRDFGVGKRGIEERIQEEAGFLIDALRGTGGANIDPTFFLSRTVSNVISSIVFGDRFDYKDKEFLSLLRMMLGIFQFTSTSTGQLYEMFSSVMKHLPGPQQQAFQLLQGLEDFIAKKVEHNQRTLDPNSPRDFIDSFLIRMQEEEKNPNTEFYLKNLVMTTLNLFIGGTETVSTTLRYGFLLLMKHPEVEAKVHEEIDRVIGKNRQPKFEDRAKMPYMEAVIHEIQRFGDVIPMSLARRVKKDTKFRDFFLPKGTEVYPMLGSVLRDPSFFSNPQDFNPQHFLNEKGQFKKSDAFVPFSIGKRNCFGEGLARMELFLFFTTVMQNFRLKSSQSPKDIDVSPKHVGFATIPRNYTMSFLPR

Cytochrome P450 2C19 = Cytochrome P450 2C19 (Homo sapiens, UniProt P33261); assay: Inhibition of CYP2C19 at 10 to 20 uM; assay type: ADME
Cytochrome P450 2C9 = Cytochrome P450 2C9 (Homo sapiens, UniProt P11712); assay: Inhibition of CYP2C9 at 10 to 20 uM; assay type: ADME
Cytochrome P450 2D6 = Cytochrome P450 2D6 (Homo sapiens, UniProt P10635); assay: Inhibition of CYP2D6 at 10 to 20 uM; assay type: ADME
Cytochrome P450 2E1 = Cytochrome P450 2E1 (Homo sapiens, UniProt P05181); assay: Inhibition of CYP2E1 at 10 to 20 uM; assay type: ADME
Cytochrome P450 3A4 = Cytochrome P450 3A4 (Homo sapiens, UniProt P08684); assay: Inhibition of CYP3A4 at 10 to 20 uM; assay type: ADME
[16] = Bioavailability in dog; assay type: ADME, organism-based, Canis lupus familiaris; settings: in vivo
[17] = Solubility in water at pH 7; assay type: physicochemical
[18] = Photostability of the UV light irradiated compound; assay type: ADME
Rattus norvegicus [19] = assay: CNS toxicity assessed as hypoactivity in rat at 9.4 mg/kg; assay type: organism-based; parameters: dose 9.4 mg/kg; settings: in vivo
Rattus norvegicus [20] = assay: CNS toxicity assessed as hypoactivity in rat at 2.8 mg/kg; assay type: organism-based; parameters: dose 2.8 mg/kg; settings: in vivo
Plasma [21] = assay: Drug level in rat plasma at 0.3 mg/kg; assay type: ADME, organism-based; parameters: dose 0.3 mg/kg; settings: in vivo
L-type calcium channel = L-type calcium channel (Homo sapiens, UniProt O60840+Q01668+Q13698+Q13936); assay: Inhibition of human L-type calcium channel at 10 uM
[22] = molecular target: T3, Muscarinic acetylcholine receptor M4 (Homo sapiens) (UniProt P08173); assay: Inhibition of human muscarinic M4 receptor at 10 uM
T3 sequence (whole entry): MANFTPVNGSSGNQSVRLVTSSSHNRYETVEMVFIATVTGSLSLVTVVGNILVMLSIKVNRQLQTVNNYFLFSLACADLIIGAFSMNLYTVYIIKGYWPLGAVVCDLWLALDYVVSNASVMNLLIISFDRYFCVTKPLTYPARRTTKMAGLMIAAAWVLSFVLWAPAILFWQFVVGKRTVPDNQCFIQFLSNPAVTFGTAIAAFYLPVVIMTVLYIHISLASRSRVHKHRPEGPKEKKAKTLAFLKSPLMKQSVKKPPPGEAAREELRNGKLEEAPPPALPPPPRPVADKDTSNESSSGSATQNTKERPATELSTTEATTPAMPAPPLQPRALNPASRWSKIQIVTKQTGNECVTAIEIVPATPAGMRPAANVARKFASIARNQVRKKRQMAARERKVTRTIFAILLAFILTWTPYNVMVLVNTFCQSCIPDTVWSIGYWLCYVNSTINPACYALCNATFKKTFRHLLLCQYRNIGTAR

[23] = molecular target: T4, Adenosine receptor A3 (Homo sapiens) (UniProt P0DMS8); assay: Inhibition of human adenosine A3 receptor at 10 uM
T4 sequence (whole entry): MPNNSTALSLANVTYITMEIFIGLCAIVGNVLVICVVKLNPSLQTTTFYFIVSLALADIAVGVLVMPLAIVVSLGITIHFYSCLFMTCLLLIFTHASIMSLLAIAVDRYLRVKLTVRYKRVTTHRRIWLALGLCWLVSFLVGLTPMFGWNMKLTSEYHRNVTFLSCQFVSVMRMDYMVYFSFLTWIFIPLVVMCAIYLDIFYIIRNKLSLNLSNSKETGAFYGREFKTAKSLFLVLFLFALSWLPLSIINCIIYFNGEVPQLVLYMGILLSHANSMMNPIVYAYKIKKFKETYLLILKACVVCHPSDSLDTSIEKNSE

Rattus norvegicus [24] = assay: CNS toxicity assessed as piloerection in rat at 9.4 mg/kg; assay type: organism-based; parameters: dose 9.4 mg/kg; settings: in vivo
Rattus norvegicus [25] = assay: CNS toxicity assessed as piloerection in rat at 2.8 mg/kg; assay type: organism-based; parameters: dose 2.8 mg/kg; settings: in vivo

Chain of Cytochrome P450 2C9 (P11712 whole entry): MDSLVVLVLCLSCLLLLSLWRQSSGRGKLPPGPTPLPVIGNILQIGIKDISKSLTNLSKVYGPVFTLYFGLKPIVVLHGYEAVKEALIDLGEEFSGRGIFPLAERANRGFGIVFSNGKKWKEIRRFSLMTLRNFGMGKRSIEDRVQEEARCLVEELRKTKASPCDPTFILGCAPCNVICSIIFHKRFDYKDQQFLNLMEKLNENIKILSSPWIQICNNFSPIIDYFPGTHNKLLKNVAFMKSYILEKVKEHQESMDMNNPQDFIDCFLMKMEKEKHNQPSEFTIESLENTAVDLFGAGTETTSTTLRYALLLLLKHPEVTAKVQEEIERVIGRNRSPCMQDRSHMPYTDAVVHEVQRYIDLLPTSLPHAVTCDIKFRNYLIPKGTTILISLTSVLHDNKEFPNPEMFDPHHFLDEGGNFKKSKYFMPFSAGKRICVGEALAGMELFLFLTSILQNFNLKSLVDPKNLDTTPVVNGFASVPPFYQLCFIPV
Chain of Cytochrome P450 3A4 (P08684 whole entry): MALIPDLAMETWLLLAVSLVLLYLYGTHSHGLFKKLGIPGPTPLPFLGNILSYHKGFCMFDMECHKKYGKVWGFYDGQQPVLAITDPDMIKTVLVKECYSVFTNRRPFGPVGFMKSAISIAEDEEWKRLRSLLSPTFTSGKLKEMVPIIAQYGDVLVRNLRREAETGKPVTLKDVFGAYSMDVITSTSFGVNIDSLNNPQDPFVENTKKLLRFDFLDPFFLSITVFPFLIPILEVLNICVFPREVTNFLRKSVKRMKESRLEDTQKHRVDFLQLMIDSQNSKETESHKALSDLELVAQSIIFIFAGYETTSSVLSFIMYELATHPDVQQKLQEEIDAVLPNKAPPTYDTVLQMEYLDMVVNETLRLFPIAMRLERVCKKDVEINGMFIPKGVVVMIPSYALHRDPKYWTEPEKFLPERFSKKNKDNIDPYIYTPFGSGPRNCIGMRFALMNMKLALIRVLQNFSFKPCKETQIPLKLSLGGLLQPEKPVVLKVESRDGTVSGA
Chain of Cytochrome P450 2D6 (P10635 whole entry): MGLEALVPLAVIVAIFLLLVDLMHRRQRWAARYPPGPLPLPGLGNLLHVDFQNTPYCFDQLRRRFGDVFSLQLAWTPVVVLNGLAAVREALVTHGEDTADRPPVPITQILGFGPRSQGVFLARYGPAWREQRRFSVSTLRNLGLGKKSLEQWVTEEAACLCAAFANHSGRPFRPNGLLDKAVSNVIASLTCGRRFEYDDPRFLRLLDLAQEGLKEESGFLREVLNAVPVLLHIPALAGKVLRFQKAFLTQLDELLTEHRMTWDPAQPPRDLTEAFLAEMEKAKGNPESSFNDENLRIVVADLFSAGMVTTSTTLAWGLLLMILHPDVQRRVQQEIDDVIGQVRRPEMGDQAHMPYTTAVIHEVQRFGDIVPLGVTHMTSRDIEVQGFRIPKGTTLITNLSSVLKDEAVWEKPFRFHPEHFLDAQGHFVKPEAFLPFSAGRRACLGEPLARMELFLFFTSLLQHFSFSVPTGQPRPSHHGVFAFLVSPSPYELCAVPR
Chain of Cytochrome P450 2C19 (P33261 whole entry): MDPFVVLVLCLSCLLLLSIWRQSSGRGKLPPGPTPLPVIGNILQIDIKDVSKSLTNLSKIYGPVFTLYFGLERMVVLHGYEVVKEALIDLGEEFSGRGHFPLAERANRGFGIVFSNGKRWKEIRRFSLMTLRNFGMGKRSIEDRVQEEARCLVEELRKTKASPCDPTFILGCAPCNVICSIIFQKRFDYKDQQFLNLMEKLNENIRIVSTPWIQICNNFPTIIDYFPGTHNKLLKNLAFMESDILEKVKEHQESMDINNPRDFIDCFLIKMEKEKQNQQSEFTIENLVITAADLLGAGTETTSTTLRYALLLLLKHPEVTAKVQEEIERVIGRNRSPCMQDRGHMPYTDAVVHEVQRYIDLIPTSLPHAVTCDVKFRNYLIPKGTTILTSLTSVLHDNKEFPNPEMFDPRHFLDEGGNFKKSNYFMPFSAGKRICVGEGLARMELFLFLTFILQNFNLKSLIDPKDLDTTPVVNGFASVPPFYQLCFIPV
Chain of Cytochrome P450 2E1 (P05181 whole entry): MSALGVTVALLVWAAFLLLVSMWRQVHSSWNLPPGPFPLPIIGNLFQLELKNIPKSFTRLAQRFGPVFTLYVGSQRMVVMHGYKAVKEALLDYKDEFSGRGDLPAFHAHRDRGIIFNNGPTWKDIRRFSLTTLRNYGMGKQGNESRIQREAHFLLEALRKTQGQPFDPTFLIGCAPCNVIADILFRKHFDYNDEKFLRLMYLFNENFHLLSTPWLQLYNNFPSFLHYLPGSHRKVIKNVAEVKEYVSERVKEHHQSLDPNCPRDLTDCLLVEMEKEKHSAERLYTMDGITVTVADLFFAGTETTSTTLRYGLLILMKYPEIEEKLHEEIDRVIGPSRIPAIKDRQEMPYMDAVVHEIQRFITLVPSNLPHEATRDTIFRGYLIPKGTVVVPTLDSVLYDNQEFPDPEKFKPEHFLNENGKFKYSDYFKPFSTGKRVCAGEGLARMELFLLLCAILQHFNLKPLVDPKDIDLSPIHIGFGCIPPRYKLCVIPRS

SMILES	half-life [1] [h]	Vbeta (Rattus norvegicus [2]) [L/kg]	clearance [3] [mL/min/kg]	bioavailability [4] [%]	Drug uptake (Brain [5]) [ng/g]	Kp [6]	fraction unbound [8]	fraction unbound [9]	Kp [10]	Drug uptake (Brain [11]) [ng/g]	fraction unbound [12]	Activity (Rattus norvegicus [7])	Activity (Rattus norvegicus [13])	Activity (Rattus norvegicus [14])	further results
Cc1nc(N2CCCC2)ncc1-c1ccc2cc(CCN3CCC[C@H]3C)ccc2n1	4	8.5	24.2	98	718	16	–	–	–	–	–	Active	–	–	–
Cc1nc2ncccc2cc1-c1ccc2cc(CCN3CCC[C@H]3C)ccc2n1	2	9.2	42.3	30	–	–	0.5	0.39	0.4	50	0.57	Active	–	–	–
C[C@@H]1CCCN1CCc1cc2cc(-c3ccc(C#N)cc3)ccc2o1	–	11.6	25	–	1728	–	0.06	0.06	–	3082	0.09	–	–	–	–
O=C(c1ccc(OCCCc2c[nH]cn2)cc1)C1CC1	–	–	–	–	–	–	–	–	–	–	–	Active	–	–	–

More lines, main results first:

half-life [1] [h]	Vbeta (Rattus norvegicus [2]) [L/kg]	clearance [3] [mL/min/kg]	bioavailability [4] [%]	Drug uptake (Brain [5]) [ng/g]	Kp [6]	fraction unbound [8]	fraction unbound [9]	Kp [10]	Drug uptake (Brain [11]) [ng/g]	fraction unbound [12]	SMILES	Activity (Rattus norvegicus [7])	Activity (Rattus norvegicus [13])	Activity (Rattus norvegicus [14])	further results
8.3	7.4	8.83	70	3242	42	0.21	0.11	–	–	–	CCOc1ccc(-n2ncc(-c3ccc4cc(CCN5CCC[C@H]5C)ccc4n3)c2C)nn1	Active	Active	Active	–
2.4	4.1	19.7	75	1659	23	–	–	–	–	–	Cc1c(-c2ccc3cc(CCN4CCC[C@H]4C)ccc3n2)cnn1-c1ccccn1	–	–	–	–
1.7	9	61.7	58	–	–	0.5	0.38	1.8	425	0.42	Cc1nn(C)cc1-c1ccc2cc(CCN3CCC[C@H]3C)ccc2n1	Active	Active	Active	Cp (Plasma [15]): 2.5 ng/mL; inhibition (Homo sapiens): 86%; Activity (Cytochrome P450 1A2): Not Active; Activity (Cytochrome P450 2A6): Not Active; Activity (Cytochrome P450 2C19): Not Active; Activity (Cytochrome P450 2C9): Not Active; Activity (Cytochrome P450 2D6): Not Active; Activity (Cytochrome P450 2E1): Not Active; Activity (Cytochrome P450 3A4): Not Active; bioavailability [16]: 77%; solubility [17]: 21 mg/mL (≈ 62.8 mM); Activity [18]: Not Active; Activity (Rattus norvegicus [19]): Toxic; Activity (Rattus norvegicus [20]): Non-toxic
5.3	6.3	14	90	174	1.5	0.45	0.3	1.6	440	0.4	Cc1cc2ncc(-c3ccc4cc(CCN5CCC[C@H]5C)ccc4n3)c(C)n2n1	Active	Active	Active	Cp (Plasma [21]): 19.2 ng/mL; inhibition at 10 µM (L-type calcium channel): 63%; inhibition [22]: 74%; inhibition [23]: 69%; inhibition (Homo sapiens): 96%; Activity (Cytochrome P450 1A2): Not Active; Activity (Cytochrome P450 2A6): Not Active; Activity (Cytochrome P450 2C19): Not Active; Activity (Cytochrome P450 2C9): Not Active; Activity (Cytochrome P450 2D6): Not Active; Activity (Cytochrome P450 2E1): Not Active; Activity (Cytochrome P450 3A4): Not Active; bioavailability [16]: 72%; solubility [17]: 8.7 mg/mL (≈ 22.6 mM); Activity [18]: Not Active; Activity (Rattus norvegicus [19]): Toxic; Activity (Rattus norvegicus [24]): Toxic; Activity (Rattus norvegicus [20]): Non-toxic; Activity (Rattus norvegicus [25]): Non-toxic
